Assay results published in ChEMBL document CHEMBL3526048, “In vitro metabolism of rivoglitazone, a novel peroxisome proliferator-activated receptor γ agonist, in rat, monkey, and human liver microsomes and freshly isolated hepatocytes” (Drug Metab Dispos, 2011).

Legend:
Cytochrome P450 1A2 [1] = target: T1, Cytochrome P450 1A2 (Homo sapiens, UniProt P05177); assay: Activity of human CYP1A2 expressed in microsomes isolated from baculovirus infected insect cell assessed as enzyme-mediated compound formation treated with [14C]-rivoglitazone at 20 uM after 2 hrs by radio-HPLC/LC-MS/MS analysis in presence of NADPH-generating system; assay type: ADME
T1 sequence (P05177 whole entry): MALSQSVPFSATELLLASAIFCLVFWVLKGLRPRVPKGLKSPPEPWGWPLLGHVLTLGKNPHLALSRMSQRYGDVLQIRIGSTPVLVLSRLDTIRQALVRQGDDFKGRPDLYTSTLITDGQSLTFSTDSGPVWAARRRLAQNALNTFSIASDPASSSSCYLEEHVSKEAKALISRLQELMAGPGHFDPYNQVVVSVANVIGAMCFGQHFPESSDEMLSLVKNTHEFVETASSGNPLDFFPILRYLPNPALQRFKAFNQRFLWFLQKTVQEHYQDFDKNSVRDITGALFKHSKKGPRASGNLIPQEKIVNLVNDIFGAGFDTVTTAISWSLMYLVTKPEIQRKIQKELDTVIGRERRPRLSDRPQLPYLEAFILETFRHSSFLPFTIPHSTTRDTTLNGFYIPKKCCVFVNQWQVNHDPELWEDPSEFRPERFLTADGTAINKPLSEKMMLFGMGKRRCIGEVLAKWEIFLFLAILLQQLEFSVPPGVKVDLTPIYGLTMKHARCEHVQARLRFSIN
Outline: (§1)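 Baculovirus/insect-cell microsomes expressing single human CYPs, 1 mg/ml protein, with 50 mM potassium phosphate (pH 7.4) or 100 mM Tris-HCl (pH 7.5). NADPH-generating system: 2 mM NADP⁺, 20 mM glucose 6-phosphate, 2 units/ml G6PDH, 10 mM MgCl₂. [¹⁴C]rivoglitazone at 20 μM, 2 h at 37°C with shaking. Control used insect-cell control supersomes. Stopped with acetonitrile; supernatant concentrated under nitrogen; metabolites analysed by radio-HPLC, LC-MS and LC-MS/MS.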

Cytochrome P450 1A2 [2] = target: T1, Cytochrome P450 1A2; assay: Activity of human CYP1A2 expressed in microsomes isolated from baculovirus infected insect cell assessed as enzyme-mediated (2S,3S,4S,5R,6R)-3,4,5-trihydroxy-6-(5-(4-((6-methoxy-1-methyl-1H-benzo[d]imidazol-2-yl)methoxy)benzyl)-2,4-dioxothiazolidin-3-yl)tetrahydro-2H-pyran-2-carboxylic acid formation at 20 uM after 2 hrs by radio-HPLC/LC-MS/MS analysis in presence of UDPGA and UDPGA/SAM; assay type: ADME
[3] = Drug metabolism in monkey hepatocytes assessed as formation of 5-(4-((6-methoxy-1H-benzo[d]imidazol-2-yl)methoxy)benzyl)thiazolidine-2,4-dione at 30 uM after 3 hrs by radio-HPLC/LC-MS/MS analysis in presence of NADPH-generating system and NADPH-generating system/SAM; conditions: cynomolgus monkey
[4] = target: T2, UDP-glucuronosyltransferase 2B7 (Homo sapiens, UniProt P16662); assay: Activity of human UGT2B7 expressed in microsomes isolated from baculovirus infected insect cell assessed as enzyme-mediated 2-mercapto-3-(4-((6-methoxy-1-methyl-1H-benzo[d]imidazol-2-yl)methoxy)phenyl)propanamide formation at 20 uM after 4 hrs by radio-HPLC/LC-MS/MS analysis in presence of NADPH-generating system and NADPH-generating system/SAM in presence of UDPGA and UDPGA/SAM; assay type: ADME
T2 sequence (P16662 whole entry): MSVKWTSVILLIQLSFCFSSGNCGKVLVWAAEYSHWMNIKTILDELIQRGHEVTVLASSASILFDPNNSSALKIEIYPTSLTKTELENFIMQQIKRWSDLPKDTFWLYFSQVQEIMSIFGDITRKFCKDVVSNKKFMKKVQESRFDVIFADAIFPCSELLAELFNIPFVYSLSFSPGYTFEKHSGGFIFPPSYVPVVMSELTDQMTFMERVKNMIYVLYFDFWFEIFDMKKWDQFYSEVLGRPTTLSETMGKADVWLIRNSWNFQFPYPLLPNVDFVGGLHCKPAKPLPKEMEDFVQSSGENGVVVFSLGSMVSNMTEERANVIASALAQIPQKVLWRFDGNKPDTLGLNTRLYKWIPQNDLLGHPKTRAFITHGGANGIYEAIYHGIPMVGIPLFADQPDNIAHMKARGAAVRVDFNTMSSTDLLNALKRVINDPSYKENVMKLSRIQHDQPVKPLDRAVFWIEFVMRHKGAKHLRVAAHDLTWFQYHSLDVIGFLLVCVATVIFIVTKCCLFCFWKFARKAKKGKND

Cytochrome P450 2C8 [5] = target: T3, Cytochrome P450 2C8 (Homo sapiens, UniProt P10632); assay: Activity of human CYP2C8 expressed in microsomes isolated from baculovirus infected insect cell assessed as enzyme-mediated 3-(4-((6-methoxy-1-methyl-1H-benzo[d]imidazol-2-yl)methoxy)phenyl)-2-(methylsulfonyl)propanamide formation at 20 uM after 2 hrs by radio-HPLC/LC-MS/MS analysis in presence of NADPH-generating system/SAM; assay type: ADME
T3 sequence (P10632 whole entry): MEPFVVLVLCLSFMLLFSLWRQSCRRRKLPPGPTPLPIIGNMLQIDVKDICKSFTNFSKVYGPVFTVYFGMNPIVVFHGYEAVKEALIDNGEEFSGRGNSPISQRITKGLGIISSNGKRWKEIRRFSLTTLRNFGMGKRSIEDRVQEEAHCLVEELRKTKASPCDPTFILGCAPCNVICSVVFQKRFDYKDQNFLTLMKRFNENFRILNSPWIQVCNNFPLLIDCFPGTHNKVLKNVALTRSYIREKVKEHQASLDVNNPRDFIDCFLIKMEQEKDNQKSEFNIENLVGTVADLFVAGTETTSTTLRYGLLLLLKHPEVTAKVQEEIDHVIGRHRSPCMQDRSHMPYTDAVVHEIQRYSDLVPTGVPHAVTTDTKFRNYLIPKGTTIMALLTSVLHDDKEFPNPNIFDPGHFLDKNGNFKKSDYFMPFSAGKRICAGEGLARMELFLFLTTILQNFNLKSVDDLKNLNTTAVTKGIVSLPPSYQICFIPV

Liver microsome [6] = assay: Drug metabolism in human liver microsomes assessed as formation of 3-(4-((6-methoxy-1-methyl-1H-benzo[d]imidazol-2-yl)methoxy)phenyl)-2-(methylsulfinyl)propanamide at 20 uM after 2 hrs by radio-HPLC/LC-MS/MS analysis in presence of NADPH-generating system/SAM; assay type: ADME
Cytochrome P450 2C8 [7] = target: T3, Cytochrome P450 2C8; assay: Activity of human CYP2C8 expressed in microsomes isolated from baculovirus infected insect cell assessed as enzyme-mediated 2-hydroxy-3-(4-((6-methoxy-1-methyl-1H-benzo[d]imidazol-2-yl)methoxy)phenyl)propanamide formation at 20 uM after 2 hrs by radio-HPLC/LC-MS/MS analysis in presence of NADPH-generating system and NADPH-generating system/SAM; assay type: ADME; outline: as §1
[8] = Drug metabolism in rat hepatocytes assessed as formation of 5-(4-((6-hydroxy-1-methyl-1H-benzo[d]imidazol-2-yl)methoxy)benzyl)thiazolidine-2,4-dione at 30 uM after 3 hrs by radio-HPLC/LC-MS/MS analysis in presence of NADPH-generating system and NADPH-generating system/SAM; assay type: ADME, cell-based, Hepatocyte
Liver microsome [9] = assay: Drug metabolism in human liver microsomes assessed as formation of 3-(4-((6-methoxy-1-methyl-1H-benzo[d]imidazol-2-yl)methoxy)phenyl)-2-(methylthio)propanoic acid at 20 uM after 2 to 4 hrs by radio-HPLC/LC-MS/MS analysis in presence of NADPH-generating system/SAM and UDPGA/SAM; assay type: ADME

Measured: Drug metabolism

COc1ccc2nc(COc3ccc(CC(S)C(=O)O)cc3)n(C)c2c1 (centres undefined)
metabolite_detected: Cytochrome P450 1A2 [1]

COc1ccc2nc(COc3ccc(C[14CH]4SC(=O)NC4=O)cc3)n(C)c2c1.Cl (racemic)
metabolite_detected: Liver microsome [6] | Cytochrome P450 2C8 [7] | [8] | Liver microsome [9]
metabolite_not_detected: Cytochrome P450 1A2 [2] | [3] | [4] | Cytochrome P450 2C8 [5]
